Source: publication PMC7551138 (Alzheimer's & Dementia : Translational Research & Clinical …, 2020)

What was measured:
[1] = test system: healthy elderly subjects; assay: Monitoring of treatment‐emergent adverse events; assay type: in vivo, human; conditions: 16 mg oral, single dose; within 24 hours after administration
Outline: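 Randomised, double-blind, placebo-controlled trial in healthy subjects aged ≥65 (n=48; 12 active:4 placebo per cohort, placebos pooled). Intranasal test compound 5.5, 11 or 22 mg or 0.9% NaCl b.i.d. for 7 days, 6 h between doses. The 11 mg active subjects later got one open-label oral 16 mg dose of the parent drug. Safety was tracked by TEAEs, nasal examination, vital signs, ECG and safety bloods.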

[2] = 4 mg/kg in mice; cited from earlier work

COc1ccc2c3c1O[C@H]1C[C@@H](O)C=C[C@@]31CCN(C)C2 [galantamine, reference compound]
TEAEs within 24 hours: All gastrointestinal disorders [1]: 8 (66.7) number of subjects (percentage
TEAEs within 24 hours: Any events [1]: 10 (83.3) number of subjects (percentage
TEAEs within 24 hours: Diarrhea [1]: 1 (8.3) number of subjects (percentage
TEAEs within 24 hours: Nausea [1]: 5 (41.7) number of subjects (percentage
TEAEs within 24 hours: Vomiting [1]: 5 (41.7) number of subjects (percentage
brain‐to‐blood ratio [2]: 2.1
